This passage reports Activity results from ChEMBL document CHEMBL4321800, “Synthesis, Identification, and Structure-Activity Relationship Analysis of GATA4 and NKX2-5 Protein-Protein Interaction Modulators” (J Med Chem, 2019).

The structures appear in SMILES notation. Where only a bound is given, the exact number is not on record here.

Homeobox protein Nkx-2.5 (Mus musculus), sequence (P42582 whole entry): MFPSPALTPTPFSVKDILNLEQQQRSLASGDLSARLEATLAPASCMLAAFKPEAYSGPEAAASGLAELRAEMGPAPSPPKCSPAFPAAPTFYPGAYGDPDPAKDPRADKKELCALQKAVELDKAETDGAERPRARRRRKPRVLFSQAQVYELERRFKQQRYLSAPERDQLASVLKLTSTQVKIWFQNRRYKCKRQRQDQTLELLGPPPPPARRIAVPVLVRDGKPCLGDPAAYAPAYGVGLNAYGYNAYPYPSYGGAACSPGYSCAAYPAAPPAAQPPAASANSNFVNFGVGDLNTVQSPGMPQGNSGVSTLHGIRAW

One data set concerns the target Homeobox protein Nkx-2.5 (Mus musculus) (UniProt P42582). The data set can be described thus: Modulation of mouse NKX2-5 expressed in Chlorocebus aethiops COS1 cells harboring 3xHA reporter gene assessed as protein-induced transcriptional activity at 10 uM after 24 hrs by luciferase reporter gene assay relative to control. The format is cell-based.
Settings: not given
Summed up: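 COS-1 cells seeded 14 000/well and grown overnight. Transfection for 6 h in serum- and antibiotic-free medium with pGL3-3xHA reporter (100 ng/well) and pMT2-NKX2-5 (25 ng/well), Fugene 6 1:3. Compound or 0.1% DMSO vehicle for 24 h, then luciferase luminescence. Triplicate wells with Grubbs outlier removal, % of control.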
For orientation: In a reporter assay the amount or activity of a reporter protein is the signal.
For the compound `CCN(CC)c1ccc(NC(=O)c2c(-c3ccc(C)s3)noc2C)cc1`, the Activity was determined as 88%.

For the compound `Cc1onc(-c2ccccc2)c1C(=O)Nc1ccc(-c2ccccc2)cc1`, the Activity was determined as 97%.

In the case of `Cc1onc(-c2ccccc2)c1C(=O)Nc1nc(C(C)(C)C)cs1`, the Activity was determined as 96%. On the same count and under the same terms, the figure for `CCN(CC)c1ccc(NC(=O)c2c(-c3coc(C)n3)noc2C)cc1` is 86%. Same read-out and setting: in the case of `CCN(CC)c1ccc(N(C)C(=O)c2c(-c3ccccc3)noc2C)cc1` it was 100%; in that of `CCN(CC)c1ccc(NC(=O)c2c(-n3cccc3)sc(C)c2C)cc1`, 90%.

Another data set deals with COS-1. The data set can be described thus: Induction of necrosis in Chlorocebus aethiops COS1 cells assessed as LDH release at 1 to 30 uM after 24 hrs by LDH assay relative to control. The class given is cell-based. Particulars: cos-1, 24 h. Summed up:
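COS-1 cells in DMEM with 10% FBS at 37 °C, 5% CO₂, plated 10 000/well and exposed next day to 1–30 μM for 24 h. Medium samples mixed with NAD, iodonitrotetrazolium, lactate and phenazine methosulfate in 0.2 M Tris-HCl pH 8.2, 30 min at room temperature. Stopped with acetic acid, A490 read and normalized to maximal and spontaneous release.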
A general note: LDH leaks from cells whose membrane has failed.
On to `CCN(CC)c1ccc(/C=N/c2c(-c3ccccc3)noc2C)c(O)c1`, for which the Activity is listed as less than 8%. Turning to `CCN(CC)c1ccc(NC(=O)c2c[nH]nc2-c2ccccc2)cc1`, the Activity is less than 8%. The same measure, in the same setting: in the case of `CCCn1nnc(-c2ccccc2)c1C(=O)Nc1ccc(N(CC)CC)cc1` it was less than 8%; in that of `CCN(CC)c1ccc(NCc2c[nH]nc2-c2cc(F)cc(F)c2)cc1`, less than 8%. Same read-out and setting: the figure for `Cc1onc(-c2ccccc2)c1C(=O)Nc1ccc(OCc2ccccc2)cc1` is less than 8%; for `CCN(CC)c1ccc(NC(=O)c2ccnn2-c2ccccc2)cc1` it is less than 8%; for `COc1ccc(-c2cc(N)nn2C(=O)c2c(-c3ccccc3)noc2C)cc1` it is less than 8%.

In the case of `CC[N+](O)(CC)c1ccc(NC(=O)c2c(-c3ccccc3)noc2C)cc1.O=C([O-])c1cccc(Cl)c1`, the Activity is reported as less than 8%. With `CN(C)c1ccc(NCc2c[nH]nc2-c2ccc(F)cc2)cc1`, the Activity was less than 8%.

In a further data set the target is Transcription factor GATA-4 (Mus musculus) (UniProt Q08369). The data set can be described thus: Modulation of mouse GATA4 expressed in Chlorocebus aethiops COS1 cells harboring NP-112 reporter gene assessed as BNP promoter-driven transcriptional activity at 10 uM after 24 hrs by luciferase reporter gene assay relative to control. The format is cell-based.
Transcription factor GATA-4 (Mus musculus), sequence (Q08369 whole entry): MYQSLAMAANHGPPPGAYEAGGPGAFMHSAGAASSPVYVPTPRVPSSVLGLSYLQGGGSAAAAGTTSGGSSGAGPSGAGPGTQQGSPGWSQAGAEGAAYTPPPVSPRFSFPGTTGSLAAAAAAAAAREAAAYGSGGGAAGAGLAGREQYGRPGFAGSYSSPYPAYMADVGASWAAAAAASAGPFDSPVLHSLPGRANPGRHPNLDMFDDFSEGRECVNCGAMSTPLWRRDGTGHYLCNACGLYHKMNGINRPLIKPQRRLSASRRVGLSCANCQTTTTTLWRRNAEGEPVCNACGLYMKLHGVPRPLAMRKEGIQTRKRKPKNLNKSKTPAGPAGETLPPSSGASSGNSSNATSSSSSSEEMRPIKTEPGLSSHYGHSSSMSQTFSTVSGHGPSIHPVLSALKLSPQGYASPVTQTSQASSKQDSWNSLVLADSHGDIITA
Settings: not given
Summed up: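 GATA reporter assay: COS-1 cells (14 000/well, overnight) transfected 6 h serum/antibiotic-free with NP-112 reporter (tandem GATA sites plus rat BNP minimal promoter, 100 ng/well) and pMT2-GATA4 (25 ng/well), Fugene 6 1:3. Treated 24 h with compound or 0.1% DMSO. Luminescence read; triplicates, Grubbs outliers removed, % of control.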
Consider `CCN(CC)c1ccc(NC(=O)c2c(-c3ccc(C)s3)noc2C)cc1`, for which the Activity was 92%. Take `Cc1onc(-c2ccccc2)c1C(=O)Nc1ccc(-c2ccccc2)cc1`: the Activity was determined as 110%.

For `Cc1onc(-c2ccccc2)c1C(=O)Nc1nc(C(C)(C)C)cs1`, the Activity is 110%. On the same count and under the same terms, the figure for `CCN(CC)c1ccc(NC(=O)c2c(-c3coc(C)n3)noc2C)cc1` is 110%; for `CCN(CC)c1ccc(N(C)C(=O)c2c(-c3ccccc3)noc2C)cc1` it is 99%; for `CCN(CC)c1ccc(NC(=O)c2c(-n3cccc3)sc(C)c2C)cc1` it is 66%.

A further data set has as its target GATA4/NKX2-5 (Mus musculus) (UniProt Q08369+P42582). The data set can be described thus: Modulation of mouse GATA4/mouse NKX2-5 protein-protein interaction expressed in Chlorocebus aethiops COS1 cells harboring 3xHA reporter gene assessed as transcriptional synergy at 10 uM after 24 hrs by luciferase reporter gene assay relative to control. The format is cell-based.
Settings: not given
The method in brief:
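COS-1 cells seeded 14 000/well, grown overnight, then transfected for 6 h in serum- and antibiotic-free medium with pGL3-3xHA reporter (three NKX2-5 sites, 100 ng/well) plus pMT2-GATA4 and pMT2-NKX2-5 (total 50 ng/well), Fugene 6 at 1:3 DNA/reagent. Compound or 0.1% DMSO vehicle for 24 h, then luminescence read. Triplicates, Grubbs outliers removed, expressed as % of control.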
Regarding `CCN(CC)c1ccc(NC(=O)c2c(-c3ccc(C)s3)noc2C)cc1`, the Activity was 100%. On to `Cc1onc(-c2ccccc2)c1C(=O)Nc1ccc(-c2ccccc2)cc1`, for which the Activity worked out at 110%. On the same count and under the same terms, the figure for `CCN(CC)c1ccc(NC(=O)c2c(-c3ccc([N+](=O)[O-])cc3)noc2C)cc1` is 100%; for `CCN(CC)c1ccc(CN(C)c2c(-c3ccccc3)noc2C)cc1` it is 82%; for `CCN(CC)c1ccc(NC(=O)c2c(-c3ccccc3)nnc3ccccc23)cc1` it is 87%. On to `CCN(CC)c1ccc(NC(=O)c2c(C(F)(F)F)nn(C)c2Oc2ccccc2)cc1`, for which the Activity came out at 68%. Still for that read-out and setting: in the case of `CCN(CC)c1ccc(NS(=O)(=O)c2c(-c3ccccc3)noc2C)cc1` it was 98%; in that of `C#Cc1ccc(NC(=O)c2c(-c3ccccc3)noc2C)cc1`, 84%; in that of `CCN(CC)c1ccc(NC(=O)c2c(-c3ccc(Br)cc3)noc2C)cc1`, 70%. Same read-out and setting: the figure for `Cc1onc(-c2ccccc2)c1C(=O)Nc1ccc(C(=O)O)cc1` is 98%; for `Cc1onc(-c2ccccc2)c1C(=O)Nc1nc(C(C)(C)C)cs1` it is 110%. Regarding `CCN(CC)c1ccc(NC(=O)c2c(-c3c(Cl)ccc([N+](=O)[O-])c3Cl)noc2C)cc1`, the Activity stood at 66%. Take `CCN(CC)c1ccc(NC(=O)c2cc(-c3ccc(Br)cc3)oc2C(F)(F)F)cc1`: the Activity amounted to 85%.

On to `CCN(CC)c1ccc(/C=N/c2c(-c3ccccc3)noc2C)cc1`, for which the Activity amounted to 96%. Take `CCN(CC)c1ccc(NC(=O)c2c(SC)nsc2SC)cc1`: the Activity came to 110%. As to `CC[N+](C)(c1ccc(NC(=O)c2c(-c3ccccc3)noc2C)cc1)C(C)C` (configuration not stated), the Activity was found to be 83%.

For `CCN(CC)c1ccc(NC(=O)c2c(-c3coc(C)n3)noc2C)cc1`, the Activity turned out to be 100%. Same read-out and setting: in the case of `CCN(CC)c1ccc(C(=O)Nc2c(-c3ccccc3)noc2C)cc1` it was 94%.

Regarding `Cc1onc(-c2ccccc2)c1C(=O)Nc1ccc(N(C)C)cc1`, the Activity was 99%. For the compound `CCN(CC)c1ccc(NC(=O)c2ccoc2CCc2cccs2)cc1`, the Activity amounted to 100%.

For `CCN(CC)c1ccc(/N=C(\SC)c2c(-c3ccccc3)noc2C)cc1`, the Activity came to 86%. On the same count and under the same terms, in the case of `CCN(CC)c1ccc(NC(=O)c2nn(-c3ccccc3)nc2C)cc1` it was 100%. In the case of `CCN(CC)c1ccc(N(C)C(=O)c2c(-c3ccccc3)noc2C)cc1`, the Activity amounted to 97%. On the same count and under the same terms, the figure for `Cc1onc(-c2ccccc2)c1C(=O)Nc1ccc(C(=O)OCC#N)cc1` is 90%; for `CCN(CC)c1ccc(NC(=O)c2c(-c3ccc(-c4ccc(F)cc4)cc3)noc2C)cc1` it is 110%.

For the compound `CCN(CC)c1ccc(NC(=O)c2c(-n3cccc3)sc(C)c2C)cc1`, the Activity was determined as 79%. For `COC(=O)c1ccc(NC(=O)c2c(-c3ccccc3)noc2C)cc1`, the Activity was 92%. Same read-out and setting: the figure for `CCN(CCO)c1ccc(NC(=O)c2c(-c3ccccc3)noc2C)cc1` is 67%. For the compound `CCN(CC)C(=O)c1ccc(OCc2c(-c3ccccc3)noc2C)cc1`, the Activity was 92%.

Turning to `CCC(O)c1ccc(OCc2c(-c3ccccc3)noc2C)cc1` (racemic), the Activity was 87%. On to `CCN(CC)c1ccc(N(Cc2ccccc2)C(=O)c2c(-c3ccccc3)noc2C)cc1`, for which the Activity was determined as 66%. Same read-out and setting: the figure for `Cc1onc(-c2ccccc2)c1COc1ccc(C(=O)OCc2ccoc2)cc1` is 100%; for `Cc1cc(NC(=O)c2c(-c3ccccc3)noc2C)ccc1C(C)C` it is 93%. Same read-out and setting: the figure for `CCN(CC)c1ccc(N(CCF)C(=O)c2c(-c3ccccc3)noc2C)cc1` is 79%. `CCN(CC)c1ccc(NC(=O)c2nnn(C)c2-c2ccccc2)cc1`: the Activity came out at 78%.

On to `Cc1onc(-c2ccccc2)c1C(=O)Nc1ccc(OCCN2CCOCC2)cc1`, for which the Activity came out at 97%. Still for that read-out and setting: in the case of `CCN(CC)c1ccc(NC(=O)c2c(-c3ccccc3[N+](=O)[O-])noc2C)cc1` it was 84%; in that of `CCN(CC)c1ccc(/N=C/c2c(-c3ccccc3)noc2C)cc1`, 100%. Regarding `CCCOC(=O)c1ccc(OCc2c(-c3ccccc3)noc2C)cc1`, the Activity was determined as 110%. The same measure, in the same setting: the figure for `CCN(c1ccc(NC(=O)c2c(-c3ccccc3)noc2C)cc1N)C(C)C` is 76%; for `CCN(CC)c1ccc(NC(=O)c2ccnc(C(F)(F)F)c2)cc1` it is 84%; for `CCN(CC)c1ccc(CN(C(=O)Nc2ccc(C#N)cc2)c2c(-c3ccccc3)noc2C)cc1` it is 85%. On to `CCN(CC)c1ccc(NC(=O)c2c(-c3ccccc3)nnn2CCOC)cc1`, for which the Activity was found to be 91%.

Turning to `CCN(CC)c1ccc(NC(=O)c2ncoc2-c2ccccc2)cc1`, the Activity was 110%. Take `Cc1onc(-c2cccc([N+](=O)[O-])c2)c1C(=O)Nc1ccc(N(C)C)cc1`: the Activity was found to be 100%. The same measure, in the same setting: in the case of `Cc1onc(-c2ccccc2)c1C(=O)Nc1ccc(C(=O)OCCN(C)C)cc1` it was 110%; in that of `Cc1onc(-c2ccccc2)c1C(=O)Nc1ccc2c(c1)C(=O)CC2`, 79%.

In the case of `Cc1onc(-c2ccccc2)c1COc1ccc(C(=O)N(C)CCCO)cc1`, the Activity stood at 100%. With `CCN(CC)c1ccc(NC(=O)c2cnn(C)c2-c2ccccc2)cc1`, the Activity turned out to be 62%.

With `CCN(CC)c1ccc(NC(=O)c2ccsc2)cc1`, the Activity is 110%. The same measure, in the same setting: in the case of `CCN(c1ccc(NC(=O)c2c(-c3ccccc3)noc2C)cc1[N+](=O)[O-])C(C)C` it was 75%. Take `CCN(CC)c1ccc(N(Cc2c(-c3ccccc3)noc2C)C(C)=O)cc1`: the Activity was found to be 80%. Still for that read-out and setting: in the case of `CCN(CC)c1ccc(NC(=O)c2c(-c3ccccn3)noc2C)cc1` it was 100%; in that of `Cc1onc(-c2ccccc2)c1COc1ccc(C(=O)OCC(C)C)cc1`, 99%. The same measure, in the same setting: the figure for `CCN(CC)c1ccc(NCc2c(-c3ccccc3)noc2C)cc1` is 100%.

`CCN(CC)c1ccc(NC(=O)c2c(-c3c(Cl)cccc3Cl)noc2C)cc1`: the Activity came to 110%. For `CCN(CC)c1ccc(NC(=O)c2c(-c3ccccc3)noc2C)cc1Cl`, the Activity turned out to be 69%. For `CCN(CC)c1ccc(N(C)C(=S)c2c(-c3ccccc3)noc2C)cc1`, the Activity was found to be 91%. Still for that read-out and setting: in the case of `CCN(CC)c1ccc(NC(=O)c2c[nH]nc2-n2cnnn2)cc1` it was 110%; in that of `CCN(CC)c1ccc(/N=C(\SCCF)c2c(-c3ccccc3)noc2C)cc1`, 110%. Consider `CCN(CC)c1ccc(NC(=O)c2c(-c3ccccc3)nnn2C)cc1`, for which the Activity turned out to be 84%. Take `CCN(CC)c1ccc(NC(=O)c2c(-c3cc(Br)cs3)noc2C)cc1`: the Activity turned out to be 89%. The same measure, in the same setting: the figure for `Cc1onc(-c2ccccc2)c1COc1ccc([N+](=O)[O-])cc1` is 85%. For `CCN(CC)c1ccc(NC(=O)c2ncoc2-c2ccco2)cc1`, the Activity is 120%.

As to `CCN(CC)c1ccc(NC(=O)C2CCCC2)cc1`, the Activity was found to be 110%. Still for that read-out and setting: in the case of `CCN(CC)c1ccc(NC(=S)c2c(-c3ccccc3)noc2C)cc1` it was 99%.
